Assay results from ChEMBL document CHEMBL1155380, “Synthesis and characterization of a novel iNOS/Akt inhibitor Se,Se'-1,4-phenylenebis(1,2-ethanediyl)bisisoselenourea (PBISe)--against colon cancer” (Bioorg Med Chem Lett, 2010).
Calls of active or inactive are those of the source. The calls are words filed in the database; no cut-off is given here.

How the values were obtained:
HCT-116 = assay: Antitumor activity against human HCT116 cells after 72 hrs by MTS assay; assay type: functional, cell-based; settings: HCT-116, 72 h
Outline: (§1)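 Colon adenocarcinoma cells (Advanced DMEM with 2 mM L-glutamine and 10% heat-treated FBS, or RPMI-1640 with 10% FBS) exposed to increasing concentrations (10–100 μM, or 1.6–50 μM) for 72 h. Viable cells quantified by MTS. IC50 from dose-response curves, at least three independent experiments.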

Caco-2 [1] = assay: Selectivity ratio of IC50 for human Caco-2 cells to IC50 for human FF2441 cells
Outline: (§2)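 Colon adenocarcinoma lines (Caco-2, HT-29, HCT-116, SW-480) were grown in Advanced DMEM with 10% heat-treated FBS and L-glutamine, or in RPMI-1640 with 10% FBS. They were exposed to PBS vehicle or graded compound (10–100 μM, or 1.6–50 μM) for 72 h, and viability was read by MTS. FF2441 normal fibroblasts were tested by a similar MTS procedure. IC50 was fitted from dose-response curves.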

SW480 [2] = assay: Ratio of IC50 for human SW480 cells to IC50 for human FF2441 cells; outline: as §2
SW480 [3] = assay: Antitumor activity against human SW480 cells after 72 hrs by MTS assay; assay type: functional, cell-based; settings: SW480, 72 h; outline: as §1
[4] = Selectivity ratio of IC50 for human HCT116 cells to IC50 for human FF2441 cells; assay type: ADME, cell-based, HCT-116; settings: HCT116 cells and FF2441 cells; outline: as §2
HT-29 [5] = assay: Selectivity ratio of IC50 for human HT-29 cells to IC50 for human FF2441 cells; outline: as §2
Caco-2 [6] = assay: Antitumor activity against human Caco-2 cells after 72 hrs by MTS assay; assay type: functional, cell-based; settings: Caco-2, 72 h
Outline: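 Cells plated at 5×10^3 per well for 24 h, then exposed to PBS vehicle or increasing compound concentrations for 72 h. Viable cells were quantified by MTS and expressed as a percentage of the PBS-treated control. IC50 was fitted from dose-response curves, from at least three independent experiments, and reported with standard error.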

A549 = assay: Antitumor activity against human A549 cells after 24 hrs by MTS assay; assay type: functional, cell-based; settings: A549, 24 h
Outline: (§3)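 Cells plated at 5×10^3 per well for 24 h, then treated with PBS vehicle or increasing concentrations (10–100 μM or 1–40 μM). Viable cells measured by MTS as percent of PBS control. IC50 from dose-response curves. Normal FF2441 fibroblasts run alongside. Lines grown in DMEM/10% FBS, except WM115 in Tu2% medium without calcium chloride, with 2% heat-treated FBS.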

Cancer cell lines [7] = assay: Inhibition of PI3K in human colon cancer cells assessed as decrease in pAKT level at 2 to 6 uM by Western blot analysis; assay type: cell-based
Outline: (§4)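 Lysates in HEPES pH 7.5/NaCl/EDTA/Triton X-100 buffer with phosphatase and protease inhibitors, cleared at ≥10,000×g for 10 min at 4°C. BCA-quantified, 30 μg per lane. SDS gel, PVDF transfer, probed for PRAS40, phospho-PRAS40, Akt3, phospho-Akt Ser473, p27, cleaved PARP, cyclin D1 and Erk. HRP secondaries, ECL detection.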

Cancer cell lines [8] = assay: Inhibition of PI3K in human colon cancer cells assessed as increase in p27 level at 2 to 6 uM by Western blot analysis; assay type: cell-based; outline: as §4
HT-1080 = assay: Antitumor activity against human HT1080 cells after 24 hrs by MTS assay; assay type: functional, cell-based; settings: HT-1080, 24 h; outline: as §3
Cancer cell lines [9] = assay: Inhibition of PI3K in human colon cancer cells assessed as decrease in pPRAS40 level at 2 to 6 uM by Western blot analysis; assay type: cell-based; outline: as §4
HT-29 [10] = assay: Antitumor activity against human HT-29 cells after 72 hrs by MTS assay; assay type: functional, cell-based; settings: HT-29, 72 h; outline: as §1
WM-115 = assay: Antitumor activity against human WM115 cells after 24 hrs by MTS assay; assay type: functional, cell-based; settings: WM-115, 24 h; outline: as §3
Cancer cell lines [11] = assay: Inhibition of PI3K in human colon cancer cells assessed as increase in cleaved PARP level at 2 to 6 uM by Western blot analysis; assay type: cell-based; outline: as §4
[12] = biological target: Nitric oxide synthase, inducible (Homo sapiens) (UniProt P35228); assay: Inhibition of iNOS in human Caco-2 cells assessed as reduction of total nitrite production at 2 uM after 72 hrs by colorimetric assay relative to control; assay type: cell-based
Chain of Nitric oxide synthase, inducible (Homo sapiens) (P35228 whole entry): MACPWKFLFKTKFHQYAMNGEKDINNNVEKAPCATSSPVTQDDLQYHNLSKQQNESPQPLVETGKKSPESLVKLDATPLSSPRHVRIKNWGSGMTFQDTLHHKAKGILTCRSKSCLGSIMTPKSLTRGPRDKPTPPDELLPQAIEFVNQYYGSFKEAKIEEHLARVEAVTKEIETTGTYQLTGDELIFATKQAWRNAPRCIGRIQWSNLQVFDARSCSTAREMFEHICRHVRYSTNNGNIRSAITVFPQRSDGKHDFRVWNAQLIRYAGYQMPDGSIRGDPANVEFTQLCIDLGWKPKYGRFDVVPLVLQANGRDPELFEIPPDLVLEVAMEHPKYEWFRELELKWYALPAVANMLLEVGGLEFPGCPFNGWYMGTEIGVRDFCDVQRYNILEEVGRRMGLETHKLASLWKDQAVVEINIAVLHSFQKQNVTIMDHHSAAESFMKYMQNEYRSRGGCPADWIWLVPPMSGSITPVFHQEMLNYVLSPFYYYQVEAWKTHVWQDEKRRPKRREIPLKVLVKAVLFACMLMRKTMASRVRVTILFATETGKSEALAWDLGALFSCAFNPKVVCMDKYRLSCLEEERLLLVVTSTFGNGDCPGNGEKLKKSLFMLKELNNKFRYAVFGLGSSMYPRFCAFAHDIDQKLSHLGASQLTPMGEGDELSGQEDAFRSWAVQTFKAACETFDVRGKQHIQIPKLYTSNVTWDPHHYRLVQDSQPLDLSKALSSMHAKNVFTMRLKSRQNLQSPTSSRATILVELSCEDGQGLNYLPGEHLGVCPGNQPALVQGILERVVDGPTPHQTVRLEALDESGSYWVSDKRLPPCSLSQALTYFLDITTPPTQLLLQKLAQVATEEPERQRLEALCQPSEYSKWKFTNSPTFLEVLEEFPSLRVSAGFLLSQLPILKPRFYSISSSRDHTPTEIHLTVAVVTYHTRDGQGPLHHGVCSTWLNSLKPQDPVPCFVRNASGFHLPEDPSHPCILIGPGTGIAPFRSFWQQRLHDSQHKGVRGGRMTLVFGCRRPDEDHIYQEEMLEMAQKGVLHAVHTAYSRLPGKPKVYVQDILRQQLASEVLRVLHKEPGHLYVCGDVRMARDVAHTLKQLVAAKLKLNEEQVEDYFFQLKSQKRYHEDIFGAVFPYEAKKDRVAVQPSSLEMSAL
Outline: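 Caco-2 cells (1×10^6) in Advanced DMEM/10% heat-treated FBS for 12 h, then conditioned in phenol-red-free DMEM/0.5% FBS. Treated 72 h in the same medium, PBS control. Supernatant cleared at 500×g, incubated 2 h with nitrate reductase and cofactors, then Griess reagents I and II. A540 read against a nitrate standard curve (5–35 μM). One-way ANOVA.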

MDA-MB-231 = assay: Antitumor activity against human MDA-MB-231 cells after 24 hrs by MTS assay; assay type: functional, cell-based; settings: MDA-MB-231, 24 h; outline: as §3
OVCAR-3 = assay: Antitumor activity against human OVCAR-3 cells after 24 hrs by MTS assay; assay type: functional, cell-based; settings: OVCAR-3, 24 h; outline: as §3
PC-3 = assay: Antitumor activity against human PC3 cells after 24 hrs by MTS assay; assay type: functional, cell-based; settings: PC-3, 24 h; outline: as §3
Cancer cell lines [13] = assay: Inhibition of PI3K in human colon cancer cells assessed as decrease in AKT2 level at 2 to 6 uM by Western blot analysis; assay type: cell-based
Cancer cell lines [14] = assay: Inhibition of MAPK in human colon cancer cells assessed as decrease in pAKT level at 2 to 6 uM by Western blot analysis; assay type: cell-based
Outline: (§5)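 They were cleared at ≥10,000×g for 10 min at 4°C and assayed by BCA; 30 μg per lane went on NuPAGE gels, then PVDF. Probes: phospho-Akt (Ser473), phospho-PRAS40, cleaved PARP and p27, with HRP secondaries and ECL detection.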

Cancer cell lines [15] = assay: Inhibition of MAPK in human colon cancer cells assessed as decrease in AKT2 level at 2 to 6 uM by Western blot analysis; assay type: cell-based
Cancer cell lines [16] = assay: Inhibition of MAPK in human colon cancer cells assessed as increase in p27 level at 2 to 6 uM by Western blot analysis; assay type: cell-based; outline: as §5
Cancer cell lines [17] = assay: Inhibition of MAPK in human colon cancer cells assessed as increase in cleaved PARP level at 2 to 6 uM by Western blot analysis; assay type: cell-based; outline: as §5
Cancer cell lines [18] = assay: Inhibition of MAPK in human colon cancer cells assessed as decrease in pPRAS40 level at 2 to 6 uM by Western blot analysis; assay type: cell-based; outline: as §5

IC50 (HCT-116) | IC50 (Caco-2 [6]) | SMILES | Ratio (Caco-2 [1]) | Ratio (SW480 [2]) | IC50 (SW480 [3]) | selectivity ratio [4] | Ratio (HT-29 [5]) | IC50 (A549) | IC50 (HT-1080) | IC50 (WM-115) | IC50 (MDA-MB-231) | IC50 (OVCAR-3) | IC50 (PC-3) | further results
> 100 µM | > 100 µM | Br.N=C(N)SCCc1ccccc1 [PHENYLETHYLISOTHIOUREAHYDROBROMIDE] | 2 | 2 | > 100 µM | 2 | 2 |  |  |  |  |  |  | 
 |  | Br.N=C(N)[Se]CCc1ccc(CC[Se]C(=N)N)cc1 | 2 | 2 |  | 2 | 2 | 4.17 µM | 3.22 µM | 9.7 µM | 6.03 µM | 5.33 µM | 6.64 µM | inhibition (Cancer cell lines [7]): Active; inhibition (Cancer cell lines [8]): Active; inhibition (Cancer cell lines [9]): Active; IC50 (HT-29 [10]): 3.84 µM; inhibition (Cancer cell lines [11]): Active; inhibition [12]: 25%; inhibition (Cancer cell lines [13]): Active
> 100 µM | 59.4 µM | Br.Br.N=C(N)SCCc1ccc(CCSC(=N)N)cc1 | 2 | 2 |  | 2 |  | > 100 µM | > 100 µM | > 100 µM | > 100 µM | > 100 µM | > 100 µM | inhibition (Cancer cell lines [14]): inactive; inhibition (Cancer cell lines [15]): inactive; inhibition (Cancer cell lines [16]): inactive; inhibition (Cancer cell lines [17]): inactive; inhibition (Cancer cell lines [18]): inactive

SMILES | IC50 (HCT-116) | IC50 (Caco-2 [6]) | Ratio (Caco-2 [1]) | Ratio (SW480 [2]) | IC50 (SW480 [3]) | selectivity ratio [4] | Ratio (HT-29 [5]) | IC50 (A549) | IC50 (HT-1080) | IC50 (WM-115) | IC50 (MDA-MB-231) | IC50 (OVCAR-3) | IC50 (PC-3) | further results
Br.N=C(N)[Se]CCc1ccccc1 | > 100 µM |  | 2 | 2 | > 100 µM | 2 | 2 |  |  |  |  |  |  | 
